The record followed here is ChEMBL document CHEMBL3992522, “Antileishmanial Activity of Pyrazolopyridine Derivatives and Their Potential as an Adjunct Therapy with Miltefosine” (J Med Chem, 2017).

The nature of series [1]: Selectivity index, ratio of CC50 for African green monkey Vero cells to IC50 for Leishmania donovani MHOM/IN/80/DD8 amastigote forms infected in mouse J774 cells. It counts as toxicity, cell-based. The conditions noted are these: read-out: Ratio CC50/IC50. A digest of the protocol: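 CC50: Vero or J774 cells (1×10^5/well) exposed 72 h to seven two-fold dilutions, 500–7.81 μM; MTT 2 h at 37 °C, formazan in DMSO read at 540 nm. IC50: luciferase-expressing Dd8 amastigotes in J774 macrophages (1:8), 72 h, luminescence, four-parameter Hill fit. SI = CC50/IC50, IC50 mean of three experiments.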

In series [2] the test system is Leishmania donovani. Put plainly: Antileishmanial activity against Leishmania donovani amastigote forms infected in Balb/c mouse assessed as inhibition of parasitic burden in liver at 50 mg/kg, ip administered for 5 consecutive days measured up to 7 weeks post treatment by Giemsa staining based assay. It counts as functional, organism-based.

The source made the active and inactive calls. The rule behind the calls is not given here.

Take `COc1ccc(C2C3=C(CCC3=O)Nc3c2c(-c2c[nH]c4ccccc24)nn3-c2ccc(Cl)c(Cl)c2)cc1OC` (configuration not stated): the selectivity ratio in series [1] came to 108. Also, the inhibition result in series [2] was “Active”.
